A word on the Kd: it is the equilibrium constant for the complex coming apart. Read a low Kd as tighter binding.

This is an account of results in PMC5325675 (Molecular cell, 2017).

The target in one assay is T1, PTP1BYAYA (Homo sapiens, UniProt P18031, Y152A/Y153A).
T1 sequence (P18031 1-301 Y152A/Y153A): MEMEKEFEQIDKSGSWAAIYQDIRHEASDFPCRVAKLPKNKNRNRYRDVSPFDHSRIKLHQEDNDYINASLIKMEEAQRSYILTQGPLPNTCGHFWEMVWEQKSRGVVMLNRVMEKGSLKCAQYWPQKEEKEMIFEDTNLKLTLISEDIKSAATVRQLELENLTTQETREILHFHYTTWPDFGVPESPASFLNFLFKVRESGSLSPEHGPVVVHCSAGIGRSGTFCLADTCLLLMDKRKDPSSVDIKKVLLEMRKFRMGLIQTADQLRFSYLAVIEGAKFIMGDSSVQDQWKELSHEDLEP
The assay is described as follows: pNPP activity assay with TCS401. It counts as biochemical. The method in brief:
(§1)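 Freshly prepared enzyme (0.15 µM) in 50 mM HEPES pH 7.5, 150 mM NaCl, 0.5 mM TCEP was run with pNPP (0-6000 µM), with or without test compound at 100 or 300 µM (0.4 or 1.2% DMSO). Reactions ran 30 min at 30°C, were stopped with 0.5 M NaOH and read at 405 nm, minus no-enzyme blanks. Km came from Michaelis-Menten fits and Ki from Km,obs = Km(1+[I]/Ki). Duplicates, repeated 3-6 times.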

A further assay has as its target T2, PTP1B (residues 1-301) (Homo sapiens, UniProt P18031).
T2 sequence (P18031 1-301): T1 sequence (P18031 1-301 Y152A/Y153A) with A152Y, A153Y
The assay can be described thus: Fluorescence affinity measurement of inhibitor binding to PTP1B. As to conditions: binding to PTP1B (wt, 1-301); Table S1.

In the next assay the target is T3, PTP1BT178A (Homo sapiens, UniProt P18031, T178A).
T3 sequence (P18031 1-301 T178A): T1 sequence (P18031 1-301 Y152A/Y153A) with A152Y, A153Y, T178A
The assay can be described thus: Fluorescence affinity measurement, PTP1BT178A. As to conditions: binding to PTP1BT178A. The method in brief: (§2)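 Human PTP1B catalytic domain (residues 1-301; Δ7 is 1-284) was expressed in E. coli BL21(DE3) RIL and the His-tag removed with TEV. Protein at 2.5 µM in 50 mM HEPES pH 7.5, 150 mM NaCl, 0.5 mM TCEP was titrated with test compound (0-140 µM), with a DMSO-only control. Fluorescence was read at excitation 280 nm, emission 300-550 nm. KD came from a quadratic single-site fit; triplicate.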

In another assay the target is T4, PTP1BYAYA (Y152AY153A) (Homo sapiens, UniProt P18031, Y152A/Y153A).
T4 sequence (P18031 1-301 Y152A/Y153A): T1 sequence (P18031 1-301 Y152A/Y153A)
The assay can be described thus: Fluorescence affinity measurement, PTP1BYAYA. The conditions noted are these: binding to PTP1BYAYA. In short, it runs like this:
as §2

The target of the next assay is T5, PTP1BΔ7 (residues 1-284) (Homo sapiens, UniProt P18031).
T5 sequence (P18031 1-284): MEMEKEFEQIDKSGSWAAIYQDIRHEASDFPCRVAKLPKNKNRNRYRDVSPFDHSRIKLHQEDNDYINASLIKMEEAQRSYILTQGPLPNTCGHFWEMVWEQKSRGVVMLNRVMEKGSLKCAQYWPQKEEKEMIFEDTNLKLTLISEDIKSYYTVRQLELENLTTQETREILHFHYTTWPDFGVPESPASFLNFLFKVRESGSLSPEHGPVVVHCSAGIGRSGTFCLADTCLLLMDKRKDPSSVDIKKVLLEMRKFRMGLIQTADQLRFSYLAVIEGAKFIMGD
The assay is described as follows: Fluorescence affinity measurement, PTP1BΔ7. As to conditions: binding to PTP1BΔ7. The method in brief: as §2

For assay [1], the target named is T6, PTP1BN193A (Homo sapiens, UniProt P18031, N193A).
T6 sequence (P18031 1-301 N193A): T1 sequence (P18031 1-301 Y152A/Y153A) with A152Y, A153Y, N193A
The assay can be described thus: pNPP activity assay with TCS401. It counts as biochemical. The method in brief: as §1

The target of the next assay is T7, PTP1BP185G (Homo sapiens, UniProt P18031, P185G).
T7 sequence (P18031 1-301 P185G): T1 sequence (P18031 1-301 Y152A/Y153A) with A152Y, A153Y, P185G
The assay is described as follows: Fluorescence affinity measurement, PTP1BP185G. As to conditions: binding to PTP1BP185G (catalytically dead variant). In short, it runs like this: as §2

Another assay concerns the target T8, PTP1BΔ7 (Homo sapiens, UniProt P18031).
T8 sequence (P18031 1-284): T5 sequence (P18031 1-284)
The assay is described as follows: pNPP activity assay with TCS401. It counts as biochemical. In short, it runs like this: as §1

The next assay has as its target T9, PTP1BL192A (Homo sapiens, UniProt P18031, L192A).
T9 sequence (P18031 1-301 L192A): T1 sequence (P18031 1-301 Y152A/Y153A) with A152Y, A153Y, L192A
The assay is described as follows: Fluorescence affinity measurement, PTP1BL192A. As to conditions: binding to PTP1BL192A. The method in brief:
as §2

Assay [2] deals with T6, PTP1BN193A. The assay can be described thus: Fluorescence affinity measurement, PTP1BN193A. As to conditions: binding to PTP1BN193A. In short, it runs like this: as §2

Where a chain is given by its changes, count along the chain named.

Consider `O=C(O)C(=O)Nc1sc2c(c1C(=O)O)CCNC2` [TCS401], for which the “Ki (competition between substrate and TCS401) compared with PTP1B” value on PTP1BYAYA, at PTP1BN193A [1] and on PTP1BΔ7 was “higher Ki values” throughout. Further, the Kd was about 26 µM on PTP1B (residues 1-301); 45 ± 3.5 µM on PTP1BT178A; 26 ± 3 µM on PTP1BYAYA (Y152AY153A); 33 ± 6 µM on PTP1BΔ7 (residues 1-284); 20 ± 0.6 µM at PTP1BP185G; 39 ± 6 µM at PTP1BL192A. Moreover, at PTP1BN193A [2], the Kd came out at 37 ± 4 µM.
